Each structure is given as a SMILES string.

The series is described as follows: Toxicity liver stage against HepG2, at 10uM. It counts as cell-based. Also noted: test concentration 10 uM, cell line HepG2-A16-CD81EGFP. The conditions noted are these: human, HepG2-A16-CD81EGFP cells; read-out: INHIBITION
The gist of the method: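 Uninfected HepG2-A16-CD81EGFP cells, 3 × 10^3 per well, 1536-well, plated on prespotted compound at 10 μM final, parasite-free screening media added to match infected plates; puromycin 10 μM positive, DMSO 0.5% negative; run in parallel with 48 h PbLuc assay at 37 °C, 5% CO2; viability by CellTiter-Glo luminescence, normalized to controls.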
With `CC(C)[C@H](NC(=O)N1CCC(Cc2ccccc2)CC1)C(=O)O`, the cytotoxicity at 10 µM is -7.44%.
Then `CCNC(=O)N1CC[C@H]2CC(=O)N(CC(N)=O)CC[C@H]2C1`, with 10%.
`O=C(NC[C@H]1OC[C@@H](NC2CCC(F)(F)CC2)[C@@H]1O)N1CCOCC1`: the cytotoxicity at 10 µM was -0.0603%.
Next, `CNC(=O)[C@@H]1[C@@H](c2ccccc2)CN2CCN(Cc3cc(C)no3)C[C@H]12`: 5.94%; `CCNCCC(Cc1ccccc1)c1ccco1` (stereo not given): 5.31%.
For `Cc1cc(C)n2c(CCCNS(=O)(=O)c3cccs3)nnc2n1`, the cytotoxicity at 10 µM came out at 1.57%.
With `COCC(=O)NCc1nn(CCN2CCCC2)c(=O)c2ccccc12`, the cytotoxicity at 10 µM is -18.9%.
Then `Cc1nnc(C2CCN(C(=O)c3cnc4ccccc4n3)CC2)s1`, with 7.1%.
`O=C(NC[C@H]1OC[C@@H]2CCN(c3ncccn3)C[C@@H]21)c1ccnnc1`: the cytotoxicity at 10 µM was 7.37%.
Next, `Cc1noc(C2CCC3(CCN(C(=O)c4ccncn4)CC3)O2)n1` (stereo not given): 5.76%; `CCOCC1CN(C(=O)c2cccc(C)n2)Cc2cnn(C)c21` (stereo not given): 2.98%; `CCOCC1CN(Cc2cc(C)on2)Cc2cn(C)nc21` (stereo not given): 13.6%.
Regarding `O=C(NCCn1ccc(-c2ccccn2)n1)c1ccncc1`, the cytotoxicity at 10 µM was -20.7%.
On to `Cc1nn(C)c(C)c1CNC(=O)c1cc(NC(=O)C2CC2)n(C)n1`, for which the cytotoxicity at 10 µM was 5.31%.
Next, `CCN(CC)CCNC(=O)c1cc(OC)c2ccoc2c1`: -0.971%.
Next, `CCC1c2cccn2CCN1S(=O)(=O)N1CCOCC1` (stereo not given): 7.25%.
As for `O=C(NCC1CCCO1)c1cc(-c2cccnc2)c2cnccc2n1` (stereo not given), the cytotoxicity at 10 µM came to 15.2%.
Next, `NC(=O)c1ccc(C2CN(Cc3ccc(F)cc3)CCO2)nc1` (stereo not given): 18.6%.
Next, `CC[C@H](Cn1ncc2ccccc2c1=O)NC(=O)c1ccccn1`: -4.27%.
Next, `O=C(C1CC1)N1C[C@H]2CCCN(S(=O)(=O)c3ccc(Cl)s3)[C@H]2C1`: 8.26%; `Cc1nc(NC2CCCC2)cc(C2CCN2C(=O)c2ccccc2)n1` (stereo not given): -6.31%; `c1cnc(N2CCC(OCC3CCCCO3)CC2)nc1` (stereo not given): -11.4%.
As for `CN(C(=O)c1ccccc1N(C)S(C)(=O)=O)c1ccc(C(C)(C)C)cc1`, the cytotoxicity at 10 µM stood at 5.17%.
Next, `Cn1c(CN2CCCC(N3CCNC3=O)C2)cc(=O)n(C)c1=O` (stereo not given): -5.6%; `CCCC(C#N)NC(=O)CCCOc1cccc(F)c1` (stereo not given): -44.1%; `CNS(=O)(=O)c1ccc(F)c(C(=O)NCc2ccnc(OC)c2)c1`: -9.8%.
For the compound `CNC(=O)CCS(=O)(=O)Cc1nnnn1-c1ccccc1`, the cytotoxicity at 10 µM came to 15.3%.
Consider `CCOc1c(F)cccc1C(=O)N(CC)C(C)c1ccncc1` (stereo not given), for which the cytotoxicity at 10 µM was 11%.
On to `O=C(Cn1cc(C2CC2)nn1)N(Cc1ccco1)Cc1cccs1`, for which the cytotoxicity at 10 µM was -13.3%.
Consider `COc1ccc(CN(C(=O)CCC(C)C)c2cnn(C)c2)c(OC)c1`, for which the cytotoxicity at 10 µM is -1.35%.
Take `CCCNC(=O)c1cc(Br)c2c(c1)OCCO2`: the cytotoxicity at 10 µM worked out at 9.65%.
Then `CN(CCC(F)(F)F)C(=O)C1CSCN1C(=O)C(C)(C)C` (stereo not given), with 9.07%.
Then `CCOc1cc(CN(C)CCCO)ccc1OC(F)F`, with -14.1%.
As to `CC(C)CN1CCC(NC(=O)c2ccc(F)cc2F)CC1`, the cytotoxicity at 10 µM was -3.1%.
Then `O=C(CC1CN(Cc2ccccc2)CCO1)Nc1ccsc1` (stereo not given), with -16.4%; and `O=C(NCc1ccc(Cl)cc1Cl)NCC1(O)CCSC1` (stereo not given), with -9.12%.
As to `CCN(C(=O)NCCc1ccccc1Cl)C(C)CS(C)(=O)=O` (stereo not given), the cytotoxicity at 10 µM was found to be 8.83%.
As for `Cc1cccc(OCC(=O)N(Cc2ccncc2)C2CC2)c1`, the cytotoxicity at 10 µM was -40.4%.
As for `CCS(=O)(=O)NC(CCSC)C(=O)Nc1ccc(C)cc1C` (stereo not given), the cytotoxicity at 10 µM is -8.9%.
For the compound `CN(Cc1cccc(F)c1)C(=O)CS(=O)(=O)Cc1c(Cl)cccc1Cl`, the cytotoxicity at 10 µM is -2.81%.
With `O=C(O)CC(NC(=O)c1cc(Br)c[nH]1)c1ccccc1` (stereo not given), the cytotoxicity at 10 µM turned out to be 1.22%.
With `CS(=O)(=O)N1C[C@@H]2CCN(C(=O)c3cscn3)[C@@H]2C1`, the cytotoxicity at 10 µM is 9.79%.
Next, `O=C(NCC1Cn2nnc(-c3ccncc3)c2CO1)c1ccc[nH]1` (stereo not given): 1.6%.
`O=C(c1ccnnc1)N1C[C@@H](OCC2CCOCC2)[C@H]2OCCC[C@H]21`: the cytotoxicity at 10 µM is -4.66%.
Next, `CC(C)[C@@H]1CN(C(=O)NCc2ccco2)C[C@H]1N(C)C`: 12.7%; `Cc1ccc(C)c2c(O)cc(CNCC(=O)N3CCCC3)nc12`: -12.4%.
Next, `COCC(NC1CSCCSC1)c1ccnn1C` (stereo not given): 4.34%; `COC(=O)CNC(=O)N1CCC2(CC1)CC(c1ccccc1)CN(C)C2` (stereo not given): 0.761%.
Then `COc1ccc(C(=O)N2C[C@@H](O)[C@H](NCc3ncccc3C)C2)cc1`, with 0.225%.
As for `O=C(NCC1CCCCO1)c1cc(Cn2cnc3ccccc32)[nH]n1` (stereo not given), the cytotoxicity at 10 µM is -11.3%.
Next, `CN(Cc1ccn[nH]1)C(=O)CCC(=O)NC1CCCC1`: 0.324%; `CC(C)S(=O)(=O)N1CCCC(c2nnc(Cn3ccnc3)n2C)C1` (stereo not given): -2.83%.
`Cc1ccc(C(=O)N2CCC(C(F)(F)F)CC2)cc1N1CCNC1=O`: the cytotoxicity at 10 µM turned out to be 2.01%.
Then `COC(=O)[C@@H]1C[C@H](NC(=O)c2cc(=O)[nH]c3ccc(C)cc23)CN1C`, with 6.46%; and `CCc1cc(C(=O)NCC2CCN(Cc3cccc(C#N)c3)C2)on1` (stereo not given), with 4.98%; and `CCC(Nc1ncccn1)c1cccnc1` (stereo not given), with 5.84%.
`COc1cccc([C@H]2CN(C(=O)c3noc4c3CCCC4)C[C@@H]2N)c1`: the cytotoxicity at 10 µM was determined as 2.57%.
For `C=C(C)COc1ccccc1C(=O)NCCCc1nnn[nH]1`, the cytotoxicity at 10 µM is -1.82%.
In the case of `c1ccc(C(Cn2cccn2)Nc2cnccn2)cc1` (stereo not given), the cytotoxicity at 10 µM turned out to be 2.99%.
Next, `CCC(C)N(Cc1cccnc1)Cc1ccccc1Cn1cccn1` (stereo not given): -43%.
Next, `Cc1ccc(C(C(=O)NCc2cc(C)[nH]n2)N(C)C)cc1` (stereo not given): -0.671%.
As for `O=C(c1ccc(N2CCOCC2)nc1)N1CCCC(n2cccn2)C1` (stereo not given), the cytotoxicity at 10 µM is -11.2%.
Take `Cc1cnn(CC2CCCN2Cc2nc(N)c3ccccc3n2)c1` (stereo not given): the cytotoxicity at 10 µM was -29.5%.
Then `CS(=O)(=O)c1ccc(OCCCN2CCc3cncnc3C2)cc1`, with -15.3%; and `COc1ccc(C(O)CN2CC(n3nc(C)cc3C)C2)cc1` (stereo not given), with -15.3%; and `CC(C)CS(=O)(=O)CC(=O)NC(C)c1nnc2n1CCC2` (stereo not given), with -19.1%.
As for `CC(C)(C)c1ncc(CNCC2CCCN2c2cccnn2)s1` (stereo not given), the cytotoxicity at 10 µM is -3.33%.
Then `OCC1CCCN1c1cc(NCc2cccs2)ncn1` (stereo not given), with -5.62%; and `Cn1ccc(CN2CCC(CN3CCOCC3)CC2)cc1=O`, with -11%.
Next, `CC(Cn1cccn1)NC(=O)NCc1cccnc1` (stereo not given): -0.088%.
Turning to `Cc1nc(CN2CCCC(N(C)CC(=O)Nc3cccnc3)C2)no1` (stereo not given), the cytotoxicity at 10 µM was -7.88%.
As to `CC(C)(O)CN1CCN(C(=O)c2cccc3[nH]ncc23)CC1`, the cytotoxicity at 10 µM amounted to 3.28%.
Take `CC(C(=O)Nc1ccc(N2CCCC2)nc1)n1ccnc1` (stereo not given): the cytotoxicity at 10 µM was -8.53%.
With `Cc1ccc(CNC(C)c2ccc3[nH]c(=O)[nH]c3c2)s1` (stereo not given), the cytotoxicity at 10 µM is -10.7%.
Then `Cc1cccc(CN2CCCCC2c2n[nH]cc2-c2cc(C)no2)c1` (stereo not given), with 6.5%; and `CN1CCN(C[C@H]2OC[C@@H]3CCN(C(=O)c4cnccn4)C[C@@H]32)CC1`, with 12%; and `Fc1cnc(N2CC[C@@H]3O[C@@H](COCc4cccnc4)CC[C@@H]32)nc1`, with 10.1%.
With `CNC(=O)[C@@H]1CCO[C@@H]2CCN(Cc3ccsc3)C[C@H]21`, the cytotoxicity at 10 µM is -78.3%.
Next, `CCc1ccc(CN2CCc3c(nnn3C)C2COC)cc1` (stereo not given): 7.28%; `O=C(NCC1CC1)C1CN(c2ncccn2)Cc2ccnn2C1` (stereo not given): 0.705%; `CNC(=O)c1cc(C2CCCN2)n[nH]1` (stereo not given): -11.9%.
Then `CCc1nccn1-c1cccc(C2CCCN2)n1` (stereo not given), with -5.77%; and `c1ccc(CN2CC[C@]3(C[C@@H](Oc4ccccn4)CO3)C2)nc1`, with -1.88%; and `Cn1cc(CN2C[C@H]3CCC[C@@H](CNc4ncccn4)[C@H]3C2)cn1`, with -2.57%.
Next, `CN(C)CCn1c2c(ccc1=O)CC(NCc1cnn(C)c1)CC2` (stereo not given): -105%; `O=C(Cc1ccsc1)N1C[C@@H]2OCCN(CC3CC3)[C@@H]2C1`: 10.1%; `O=C1CC(c2ccccc2)C2(CCN(CC3CC3)CC2)N1` (stereo not given): -6.47%.
Turning to `Cc1cnc(N2CCc3cc(C(=O)O)c(N(C)C)nc3CC2)nc1`, the cytotoxicity at 10 µM is -104%.
For `Cc1ccc(C(=O)N2C[C@@H]3OCCN(C)[C@@H]3C2)cn1`, the cytotoxicity at 10 µM is -68.3%.
With `Cn1ccnc1CN1CCC(F)(F)C2(CCN(c3cccnc3)C2)C1` (stereo not given), the cytotoxicity at 10 µM is -98.8%.
For `CN(Cc1cccnc1)CC1CN(C(=O)C2CC2)Cc2nccn2C1` (stereo not given), the cytotoxicity at 10 µM was -79.8%.
Next, `Cc1ccc(N2CC[C@@H]3[C@@H]2CCN3C(=O)Cc2cccs2)nn1`: -99.8%.
Next, `c1ccc(CN2CCC3(CC2)CC(Oc2cccnc2)C3)nc1`: -111%; `O=C(CCc1n[nH]c2c1CCCC2)N1C[C@H]2CC[C@@H](C1)N(CC1CC1)C2`: -3.73%; `COc1ccnc(N2C[C@H]3CC[C@@H](C2)N(CC2CC2)C3)n1`: -0.65%.

The values are drawn from ChEMBL document CHEMBL4513216, “Probing the Open Global Health Chemical Diversity Library for Multistage-Active Starting Points for Next-Generation Antimalarials” (ACS Infect Dis, 2020).
